Calls of active or inactive are those of the source. The calls are words filed in the database; no cut-off is given here.
Columns and labels:
[1] = Antioxidant activity assessed as trolox equivalent of ABTS radical cation scavenging activity incubated for 24 hrs by UV-Vis spectrophotometric analysis; assay type: functional
Acetylcholinesterase [2] = target: T1, Acetylcholinesterase (Homo sapiens, UniProt P22303); test: Inhibition of human erythrocyte AChE at 20 uM using acetylthiocholine iodide as substrate preincubated for 10 mins followed by substrate addition by Ellman's method relative to control
Procedure, shortened: (§1)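 Single-point screen at 20 μM in 0.1 M K/Na phosphate pH 7.5, 25 °C; 0.02 unit/mL enzyme, 1 mM ATCh (AChE) or BTCh (BChE), 0.33 mM DTNB; 2% DMSO final; 10 min preincubation then substrate; activity relative to inhibitor-free control; three separate experiments.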

[3] = target: Cholinesterase (Equus caballus) (UniProt P81908); test: Inhibition of equine serum BuChE at 20 uM using […] as substrate preincubated for 10 mins followed by substrate addition by Ellman's method relative to control; procedure, shortened: as §1
Liver carboxylesterase [4] = target: T2, Liver carboxylesterase (Sus scrofa, UniProt Q29550); test: Inhibition of porcine liver carboxylesterase using 4-NPA as substrate preincubated for 10 mins followed by substrate addition by spectrophotometric analysis; assay type: tissue-based
T2 sequence (Q29550 whole entry): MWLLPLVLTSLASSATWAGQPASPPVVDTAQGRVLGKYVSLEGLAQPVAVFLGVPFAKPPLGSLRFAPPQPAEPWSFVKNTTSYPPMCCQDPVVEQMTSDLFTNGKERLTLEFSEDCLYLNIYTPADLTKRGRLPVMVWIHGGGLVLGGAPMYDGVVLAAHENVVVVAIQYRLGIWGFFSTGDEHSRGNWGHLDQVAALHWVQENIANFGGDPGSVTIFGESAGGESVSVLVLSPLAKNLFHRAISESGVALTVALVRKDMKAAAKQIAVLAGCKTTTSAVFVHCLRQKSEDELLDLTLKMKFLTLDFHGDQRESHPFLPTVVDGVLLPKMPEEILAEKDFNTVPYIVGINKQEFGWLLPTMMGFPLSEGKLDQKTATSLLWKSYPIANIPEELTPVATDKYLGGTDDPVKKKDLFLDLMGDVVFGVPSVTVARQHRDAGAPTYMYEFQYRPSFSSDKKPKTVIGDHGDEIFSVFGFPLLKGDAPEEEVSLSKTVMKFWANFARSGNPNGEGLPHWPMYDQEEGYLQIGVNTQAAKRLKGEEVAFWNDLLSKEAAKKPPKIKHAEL
Procedure, shortened: (§2)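 Porcine liver CES, 0.02 unit/mL, in 0.1 M K/Na phosphate pH 8.0, 25 °C; compound in DMSO (2% v/v final) preincubated 10 min, then 1 mM 4-nitrophenyl acetate; 4-nitrophenol read at 405 nm, enzyme-free blanks. Screening at 20 μM in three separate experiments; IC50 from eight concentrations between 10^-12 and 10^-4 M, residual activity relative to inhibitor-free control.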

[5] = Antioxidant activity assessed as decrease in ABTS radical cation scavenging activity incubated for 24 hrs by UV-Vis spectrophotometric analysis; assay type: functional
Acetylcholinesterase [6] = target: T1, Acetylcholinesterase; test: Inhibition of human erythrocyte AChE using acetylthiocholine iodide as substrate preincubated for 10 mins followed by substrate addition by Ellman's method
Cholinesterase = Cholinesterase (Equus caballus, UniProt P81908); test: Inhibition of equine serum BuChE using […] as substrate preincubated for 10 mins followed by substrate addition by Ellman's method
Liver carboxylesterase 1 = target: T3, Liver carboxylesterase 1 (Homo sapiens, UniProt P23141); test: Inhibition of human recombinant CES1 expressed in baculovirus infected BTI insect cells using 4-NPA as substrate by spectrophotometric analysis
T3 sequence (P23141 whole entry): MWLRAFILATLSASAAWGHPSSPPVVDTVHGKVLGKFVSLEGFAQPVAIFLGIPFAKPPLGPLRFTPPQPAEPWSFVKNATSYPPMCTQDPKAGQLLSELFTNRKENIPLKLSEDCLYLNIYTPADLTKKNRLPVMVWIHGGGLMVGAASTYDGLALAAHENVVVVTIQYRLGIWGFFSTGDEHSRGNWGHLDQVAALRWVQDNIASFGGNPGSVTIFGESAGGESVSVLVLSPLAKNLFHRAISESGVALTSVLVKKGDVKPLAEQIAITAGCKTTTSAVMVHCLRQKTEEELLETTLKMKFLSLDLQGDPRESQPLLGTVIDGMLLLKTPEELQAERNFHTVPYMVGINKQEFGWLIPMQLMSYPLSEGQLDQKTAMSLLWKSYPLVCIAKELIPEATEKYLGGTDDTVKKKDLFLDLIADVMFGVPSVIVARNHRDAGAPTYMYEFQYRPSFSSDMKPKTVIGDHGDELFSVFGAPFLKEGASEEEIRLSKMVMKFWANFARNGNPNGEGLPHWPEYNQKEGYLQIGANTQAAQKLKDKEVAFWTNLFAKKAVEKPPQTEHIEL
Procedure, shortened: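 Recombinant hCES1 (baculovirus/BTI insect cells), 0.02 unit/mL, in 0.1 M K/Na phosphate pH 7.4, 25 °C; compound (DMSO, 2% v/v final) preincubated 10 min, then 1 mM 4-nitrophenyl acetate added; 4-nitrophenol release read at 405 nm against enzyme-free blank. IC50 from eight concentrations (10^-12–10^-4 M) relative to inhibitor-free control.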

[7] = Cytotoxicity against human FetMSC cells assessed as reduction in cell viability after 72 hrs by MTT assay; assay type: cell-based
Procedure, shortened: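 Human fetal MSC (bone-marrow fibroblast-like, nonimmortalized; ≤10–15 passages) grown in F12/DMEM with 10% FBS, 3 mM L-glutamine, penicillin/streptomycin. Seeded at 6×10^3 cells/well; after 24 h, medium replaced with compound at 100, 250, 500 μM for 72 h; controls 0.1% DMSO. MTT 0.5 mg/ml for 4 h, formazan dissolved in DMSO, read at 570 nm; control = 100%.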

[8] = Acute toxicity in ip dosed CD-1 mouse observed for 14 days; assay type: organism-based; settings: in vivo, time 14 day
Procedure, shortened: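 CD-1 mice given compound intraperitoneally in 2% (w/v) starch mucilage, three animals per dose group; lethality observed over 14 days; procedure based on OECD recommendations.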

Liver carboxylesterase [9] = target: T2, Liver carboxylesterase; test: Inhibition of porcine liver carboxylesterase at 20 uM using 4-NPA as substrate preincubated for 10 mins followed by substrate addition by spectrophotometric analysis relative to control; assay type: tissue-based; settings: pig, probe 4-NPA; procedure, shortened: as §2

Chain of Cholinesterase (P81908 whole entry): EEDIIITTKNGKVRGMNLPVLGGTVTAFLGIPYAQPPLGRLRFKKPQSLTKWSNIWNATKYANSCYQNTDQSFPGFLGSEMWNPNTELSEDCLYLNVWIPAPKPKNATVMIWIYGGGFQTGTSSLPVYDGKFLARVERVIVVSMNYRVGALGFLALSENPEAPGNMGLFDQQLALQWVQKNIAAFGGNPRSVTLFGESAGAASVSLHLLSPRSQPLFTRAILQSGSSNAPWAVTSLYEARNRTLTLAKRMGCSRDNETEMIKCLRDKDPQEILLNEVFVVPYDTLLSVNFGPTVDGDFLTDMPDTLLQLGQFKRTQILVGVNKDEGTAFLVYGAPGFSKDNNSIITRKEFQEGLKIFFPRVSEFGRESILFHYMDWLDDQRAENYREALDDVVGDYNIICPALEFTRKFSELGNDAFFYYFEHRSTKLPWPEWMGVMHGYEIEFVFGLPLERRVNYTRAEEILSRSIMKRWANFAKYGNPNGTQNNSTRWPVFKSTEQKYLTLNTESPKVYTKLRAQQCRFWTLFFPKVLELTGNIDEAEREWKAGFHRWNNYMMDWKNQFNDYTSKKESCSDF
Chain of Cholinesterase (Equus caballus) (P81908 whole entry): as above
T1 sequence (P22303 whole entry): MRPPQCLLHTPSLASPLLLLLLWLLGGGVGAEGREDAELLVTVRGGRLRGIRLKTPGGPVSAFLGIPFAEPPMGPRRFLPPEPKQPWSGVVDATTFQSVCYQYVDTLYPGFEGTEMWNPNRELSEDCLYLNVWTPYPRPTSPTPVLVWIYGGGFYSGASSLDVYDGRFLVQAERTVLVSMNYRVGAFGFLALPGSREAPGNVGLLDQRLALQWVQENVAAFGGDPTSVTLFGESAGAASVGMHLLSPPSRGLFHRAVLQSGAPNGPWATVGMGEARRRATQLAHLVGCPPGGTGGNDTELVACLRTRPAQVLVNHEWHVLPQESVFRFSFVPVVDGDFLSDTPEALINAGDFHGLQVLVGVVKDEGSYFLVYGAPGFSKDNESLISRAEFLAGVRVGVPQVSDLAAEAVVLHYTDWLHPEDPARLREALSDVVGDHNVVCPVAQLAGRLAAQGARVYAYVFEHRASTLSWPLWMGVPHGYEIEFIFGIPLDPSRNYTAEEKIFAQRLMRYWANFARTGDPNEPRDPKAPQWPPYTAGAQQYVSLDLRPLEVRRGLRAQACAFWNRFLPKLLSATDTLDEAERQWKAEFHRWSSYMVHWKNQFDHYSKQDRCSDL

| Compound | Activity [1] | inhibition (Acetylcholinesterase [2]) | inhibition [3] | IC50 (Liver carboxylesterase [4]) [µM] | IC50 [5] [µM] | IC50 (Acetylcholinesterase [6]) [µM] | IC50 (Cholinesterase) [µM] | IC50 (Liver carboxylesterase 1) [µM] | IC50 [7] [µM] | LD50 at 336 h [8] [mg/kg] | inhibition at 20 µM (Liver carboxylesterase [9]) [%] |
| --- | --- | --- | --- | --- | --- | --- | --- | --- | --- | --- | --- |
| CCOC(=O)/C(=N\Nc1ccc(C)cc1)C(=O)C(F)F | 0.37 | 18.2% | 12.4% | 3.23 | 53.3 | – | – | – | – | – | – |
| COC(=O)/C(=N\Nc1ccccc1)C(=O)C(F)(F)F | 0.78 | – | – | 0.0555 | 26.6 | 20.1 | 14.5 | 0.0115 | – | – | – |
| Cc1c(C)c2c(c(C)c1O)CCC(C)(C(=O)O)O2 (stereo not given) [TROLOX] | 1 | – | – | – | 20.4 | – | – | – | – | – | – |
| CCOC(=O)/C(=N\Nc1ccc(C(=O)OCC)cc1)C(=O)C(F)(F)F | 0.1 | – | – | 0.0471 | 193 | 3.79 | 19.6 | – | – | – | – |
| O=[N+]([O-])c1ccc(OP(=O)(O)Oc2ccc([N+](=O)[O-])cc2)cc1 | – | inactive | inactive | – | – | – | – | – | – | – | – |
| CCOC(=O)/C(=N\Nc1ccccc1C(=O)OCC)C(=O)C(F)(F)F | 0.04 | – | – | 0.0416 | – | 0.481 | 0.122 | – | – | – | – |
| CCOC(=O)/C(=N\Nc1ccc(C)cc1)C(=O)C(F)(F)C(F)(F)C(F)(F)C(F)(F)F | 0.26 | 17.2% | 4% | 0.0893 | 66.6 | – | – | – | – | – | – |
| COC(=O)/C(=N\Nc1ccc(C)cc1)C(=O)C(F)F | 0.38 | 5.8% | 2.3% | 1.57 | 52.6 | – | – | – | > 500 | – | – |
| CCOC(=O)/C(=N\Nc1ccccc1[N+](=O)[O-])C(=O)C(F)(F)F | 0.04 | – | – | 0.00495 | – | 0.759 | 8.06 | 0.0241 | > 500 | 300 | – |
| CCOC(=O)/C(=N\Nc1ccc(C)cc1)C(C)=O | 0.38 | 6.8% | inactive | – | 52.4 | – | – | – | – | – | 12.1 |
| O=C1O[C@H]([C@@H](O)CO)C(O)=C1O [ASCORBIC ACID] | 0.98 | – | – | – | 21.6 | – | – | – | – | – | – |
| COC(=O)/C(=N\Nc1ccc(OC)cc1)C(=O)C(F)(F)F | 0.97 | – | – | 0.0467 | 22.5 | 30.3 | 49.6 | 0.0213 | – | – | – |
| Oc1ccccc1O [CATECHOL] | 1.2 | – | – | – | 16.4 | – | – | – | – | – | – |
| CCOC(=O)/C(=N\Nc1ccc(OC)cc1)C(=O)C(F)(F)F | 1 | – | 24.3% | 0.0131 | 19.3 | 4.62 | – | 0.00429 | – | – | – |
| CCOC(=O)/C(=N\Nc1ccc(C)cc1)C(=O)C(F)(F)C(F)(F)C(F)(F)F | 0.3 | 23.6% | – | 0.102 | 62.3 | – | 42.1 | – | – | – | – |
| CCOC(=O)/C(=N\Nc1ccc(F)cc1)C(=O)C(F)(F)F | 0.6 | – | – | 0.00716 | 35.3 | 2.67 | 11.3 | 0.0223 | > 500 | – | – |
| Cc1ccc(N/N=C(\C(=O)c2ccccc2)C(=O)C(F)(F)F)cc1 | 1.7 | 9.1% | 19.4% | 5.54 | 12.8 | – | – | – | – | – | – |
| COC(=O)/C(=N\Nc1ccc(OC)cc1)C(=O)C(F)(F)C(F)(F)C(F)(F)F | 0.4 | 7.1% | 21.2% | 0.103 | 50.3 | – | – | 0.111 | – | – | – |
| COC(=O)/C(=N\Nc1ccccc1[N+](=O)[O-])C(=O)C(F)(F)F | 0.03 | – | – | 0.00765 | – | 20.9 | 45.1 | 0.102 | > 500 | 300 | – |
| CCOC(=O)/C(=N\Nc1ccc(C)cc1)C(=O)C(F)(F)C(F)(F)F | 0.36 | 11.5% | – | 0.164 | 55.2 | – | 31.1 | 0.0474 | – | – | – |
| CCOC(=O)/C(=N\Nc1ccc(Br)cc1)C(=O)C(F)(F)F | 0.53 | – | – | 0.00514 | 36.3 | 1.36 | 2.02 | 0.0153 | > 500 | 300 | – |
| CCOC(=O)/C(=N\Nc1cccc(C)c1)C(=O)C(F)(F)F | 0.85 | – | – | 0.00727 | 25.4 | 30.4 | 38.1 | 0.00517 | > 500 | 300 | – |
| CC(=O)/C(=N\Nc1ccc(C)cc1)C(=O)C(F)(F)F | 1.33 | 11% | 13.4% | 56.6 | 15.6 | – | – | – | – | – | – |
